Consider 4 molecules from ChEMBL document CHEMBL4382295, “Enhanced Tumor Selectivity of 5-Fluorouracil Using a Reactive Oxygen Species-Activated Prodrug Approach” (ACS Med Chem Lett, 2019).

Calls of active or inactive are those of the source. The rule behind the calls is not given here.

The test system of data set [1] is MCF7. As to the kind of experiment: Antiproliferative activity against human MCF7 cells assessed as reduction in cell viability at 1 to 100 uM after 48 to 72 hrs by CCK8 assay. In kind it is functional, cell-based. The method, boiled down:
(§1)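 Breast cancer MCF7 cells and normal MEC1 cells treated at a range of concentrations, concentrations up to 100 μM. Cell viability then measured. Mean ± SD, n = 4.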

In data set [2] the test system is MCF7. As to the kind of experiment: Induction of apoptosis in human MCF7 cells assessed as increase in cleaved caspase-3 level up to 100 uM after 48 hrs by Western blot analysis. In kind it is functional, cell-based. The method, boiled down: (§2)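 MCF7 cells treated 48 h at the indicated concentrations, with vehicle-treated cells as control. Lysates immunoblotted for PARP1 and caspase 3 and their cleaved forms (CL-PARP1, CL-caspase 3).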

For data set [3], the system named is MCF7. Put plainly: Induction of apoptosis in human MCF7 cells assessed as increase in cleaved PARP1 level up to 100 uM after 48 hrs by Western blot analysis. In kind it is functional, cell-based. The method, boiled down: as §2
A short description of data set [4]: Acute toxicity in C57BL/6J mouse assessed as decrease in body weight at 100 mg/kg, ip administered every other day for 12 days. In kind it is organism-based. The note with it: in vivo, 288 h.
The test system of data set [5] is MCF7. As to the kind of experiment: Induction of DNA damage in human MCF7 cells assessed as increase in gammaH2AX level after 48 hrs by DAPI staining based immunofluorescence assay. In kind it is functional, cell-based. The essentials:
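MCF7 cells treated 48 h at the indicated concentrations. γH2AX formation, a marker of DNA double-strand breaks, visualized by immunofluorescence.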

Data set [6] in a line: Acute toxicity in C57BL/6J mouse assessed as death at 100 mg/kg, ip administered every other day for 12 days. In kind it is organism-based. The note with it: in vivo, 288 h.
Data set [7] concerns MCF7. Put plainly: Antiproliferative activity against human MCF7 cells assessed as reduction in cell viability at 50 to 100 uM after 48 hrs in presence of ROS scavenger NAC by MTT assay.
The nature of data set [8]: Cytotoxicity against human MEC1 cells assessed as cell viability at 1 to 100 uM after 48 to 72 hrs by CCK8 assay relative to control. In kind it is cell-based. The following applies: read-out: Activity. The essentials:
as §1

For data set [9], the system named is NCI-H522. Put plainly: Antiproliferative activity against human NCI-H522 cells assessed as growth inhibition at 50 uM after 48 hrs by sulforhodamine B assay relative to control. In kind it is functional. The following applies: NCI-H522, 48 h, read-out: GI. The essentials: (§3)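 NCI cell-line screen (protocol per DTP/NCI). Cells exposed to a single concentration of 50 μM for 48 h, then percent growth inhibition determined.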
(In general: In SRB staining, fixed cells bind dye roughly in proportion to their protein.)

The test system of data set [10] is MDA-MB-468. As to the kind of experiment: Antiproliferative activity against human MDA-MB-468 cells assessed as growth inhibition at 50 uM after 48 hrs by sulforhodamine B assay relative to control. In kind it is functional. The following applies: MDA-MB-468, 48 h, read-out: GI. The essentials:
as §3

The subject of data set [11] is OVCAR-3. As to the kind of experiment: Antiproliferative activity against human OVCAR3 cells assessed as growth inhibition at 50 uM after 48 hrs by sulforhodamine B assay relative to control. The following applies: OVCAR-3, 48 h, read-out: GI. In kind it is functional. The essentials:
as §3

The subject of data set [12] is MCF7. Put plainly: Antiproliferative activity against human MCF7 cells assessed as growth inhibition at 50 uM after 48 hrs by sulforhodamine B assay relative to control. The note with it: MCF7, 48 h, read-out: GI. In kind it is functional. The essentials: as §3
In data set [13] the test system is MDA-MB-435. Put plainly: Antiproliferative activity against human MDA-MB-435 cells assessed as growth inhibition at 50 uM after 48 hrs by sulforhodamine B assay relative to control. In kind it is functional. The note with it: MDA-MB-435, 48 h, read-out: GI. The essentials: as §3
A short description of data set [14]: Acute toxicity in C57BL/6J mouse assessed as death at 100 mg/kg, ip administered every other day for 15 days measured during compound dosing. In kind it is organism-based. The following applies: in vivo, 360 h. The method, boiled down:
(§4)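 Wild-type male C57BL/6 mice, randomized into three groups of seven (21 total): vehicle (5% DMSO and 15% polyethylene glycol in saline) or 100 mg/kg test article. Dosed ip every other day for 15 days. Survival, body weight, eating, drinking and activity were recorded throughout treatment.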

A short description of data set [15]: Acute toxicity in C57BL/6J mouse assessed as abnormality in drinking at 100 mg/kg, ip administered every other day for 15 days measured during compound dosing. In kind it is organism-based. The following applies: in vivo, 360 h. The method, boiled down: as §4
Data set [16] can be described thus: Acute toxicity in C57BL/6J mouse assessed as decrease in body weight at 100 mg/kg, ip administered every other day for 15 days measured during compound dosing. In kind it is organism-based. The note with it: in vivo, 360 h. The essentials: as §4
Data set [17] can be described thus: Acute toxicity in C57BL/6J mouse assessed as effect on normal activity at 100 mg/kg, ip administered every other day for 15 days measured during compound dosing. In kind it is organism-based. The note with it: in vivo, 360 h. The method, boiled down: as §4
Data set [18] in a line: Acute toxicity in C57BL/6J mouse assessed as abnormality in eating at 100 mg/kg, ip administered every other day for 15 days measured during compound dosing. In kind it is organism-based. The note with it: in vivo, 360 h. The essentials:
as §4

Turning to `O=c1[nH]c(=O)n(Cc2ccccc2)cc1F`, the result in [1] was inactive.

`O=c1[nH]cc(F)c(=O)[nH]1` [FLUOROURACIL]: the result in data set [2], in [3], in data set [1] and in data set [5] was Active. In addition, the Activity result in data set [4] and in [6] was “Toxic” each time.

As for `O=c1[nH]c(=O)n(Cc2ccc(B(O)O)cc2)cc1F`, in [7], the result was inactive. In addition, the viability at up to 100 µM in [8] was above 95%. The result in [2], in data set [3], in data set [1] and in data set [5] was Active. In addition, the inhibition of growth at 50 µM in [9] was determined as 44%; in data set [10], 22%; in data set [11] it was 30%; in data set [12], 33%; in data set [13] it was 65%.

As to `CC1(C)OB(c2ccc(Cn3cc(F)c(=O)[nH]c3=O)cc2)OC1(C)C`, the Activity entry in [14], in [15], in data set [16], in data set [17] and in data set [18] was “Non-Toxic” in each case. For the same molecule, the outcome in [7] was inactive. Also, the viability at up to 100 µM in data set [8] was above 95%. In addition, the result in data set [2], in data set [3], in data set [1] and in [5] was Active. Also, the inhibition of growth at 50 µM was found to be 90% in data set [9]; 87% in data set [10]; 95% in data set [11]; 81% in data set [12]; 96% in data set [13].
